Screening data from PubChem.
An excerpt weighted towards active compounds, which were near 2.6% of everything screened.
T cruzi inh – blocks replication of Trypanosoma cruzi | T. cruzi beta-gal in NIH3T3, luminescence, 90 h | inhibition, % (no concentration beside the values) | 300,000 compounds, 1.4% hits;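 active means mean inhibition across valid replicates above about 55%, limit read from the data; inconclusive means mean below that limit but half or more replicates reach it; inactive means mean below it, under half of replicates reach it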;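 further: signal also drops with host cell toxicity which is not excluded here; higher percent means less beta-gal luminescence so fewer parasites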
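compound dosing = single 50 nL compound addition per well in DMSO | material = NIH/3T3 host cells with β-galactosidase reporter T. cruzi | input = 5,000 host fibroblasts per well | timing = ≥90 h infection period, 3 h prior cell attachment | read-out basis = percent inhibition of parasite-derived β-gal signal | detection = GalScreen β-gal luminescence, detergent lysis, 60 min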
PolyA inh – inhibitors of polyadenylation in S. cerevisiae; S. cerevisiae SKY197-pL101 polyadenylation reporter, beta-gal luminescence; efflux-impaired pdr1/pdr3 knockout yeast; score 100 = 6 SD above DMSO; 300,000 compounds, 0.02% hits; activity score, % at 12 µM;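 active means lowest replicate activity score at least 50, where 100 means six control SD above control mean; inconclusive means lowest score under 50 but half or more replicates reach 50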;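 further: yeast exposed to compound for 9 h at 30 °C; higher score means more reporter readthrough which indicates perturbed polyadenylation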
CHT allo act – human CHT allosteric activation; CHT-expressing cells, membrane potential dye, choline EC20; hits give high values; LV-AA mutant CHT in HEK293 cells; B-score at 10 µM; 310,000 compounds, 0.49% hits;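 active means initial fluorescence not abnormally high and integrated response B-score, plate-corrected, over 3 SD above library mean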
Target sequence (Q9GZV3 whole entry, looked up): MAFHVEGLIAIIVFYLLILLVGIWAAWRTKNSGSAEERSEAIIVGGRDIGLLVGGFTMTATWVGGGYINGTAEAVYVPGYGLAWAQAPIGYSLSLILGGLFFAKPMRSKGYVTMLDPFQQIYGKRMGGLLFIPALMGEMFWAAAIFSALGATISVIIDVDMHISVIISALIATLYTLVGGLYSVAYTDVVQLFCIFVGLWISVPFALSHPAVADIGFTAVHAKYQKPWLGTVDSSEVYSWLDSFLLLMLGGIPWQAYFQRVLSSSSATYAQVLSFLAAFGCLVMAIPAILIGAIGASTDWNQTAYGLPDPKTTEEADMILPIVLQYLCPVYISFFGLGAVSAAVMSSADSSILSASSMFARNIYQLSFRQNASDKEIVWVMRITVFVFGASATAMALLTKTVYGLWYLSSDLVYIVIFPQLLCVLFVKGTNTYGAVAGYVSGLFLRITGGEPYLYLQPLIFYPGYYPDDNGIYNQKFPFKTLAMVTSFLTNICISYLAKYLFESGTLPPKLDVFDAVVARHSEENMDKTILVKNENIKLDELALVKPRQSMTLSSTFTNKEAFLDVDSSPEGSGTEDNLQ
CHT block – human CHT choline transport inhibition; B-score at 10 µM; CHT-expressing cells, membrane potential dye, choline response; hits give low values; 310,000 compounds, 0.86% hits;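 active means B-score over 3 SD under the library average, and starting fluorescence ratio not unusually high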;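 further: choline stimulus applied at its EC90 after an EC20 pre-addition; B-score computed on integrated fluorescence ratio after choline addition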
CHT block conf – confirmation of human choline transporter CHT inhibitors. CHT-expressing cells, choline membrane potential dye; LV-to-AA substituted CHT, HEK293 cells. CHT activity remaining % of control (hits give low values), % at 10 µM. 2,400 compounds, 70% hits. shares compounds with CHT block;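 active means choline transporter activity left, mean of duplicates at 10 µM, below buffer-only control mean minus 3 SD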;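 further: depolarization triggered by choline at its EC90 following an EC20 pre-addition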
HEK293 CHT ctr – activity in parental HEK293 cells lacking CHT; membrane potential dye, choline response; active = decrease or increase beyond buffer ±3SD; shares compounds with CHT block; membrane potential ratio readout (active if shifted either direction beyond buffer ±3SD; no single direction) at 10 µM; 2,400 compounds, 4% hits; AID 493222;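 further: parental cells lack the transporter so any hit is non-specific; ratio is peak minus trough fluorescence over baseline after EC90 choline challenge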
Of the large screens only hits and unclear results are named; the others gave an inactive call (follow-up assays come after a bar, where shown).

CCOC(=O)N1CCC(NC(=O)C2CCCN(Cc3nc(-c4cccc(Cl)c4)oc3C)C2)CC1 (stereo not given)	CHT block -6.4 | CHT block conf 51% | HEK293 CHT ctr inactive
CC1CCCC/C1=N/Nc1ccc([N+](=O)[O-])cc1[N+](=O)[O-] (stereo not given)	none
COc1ccc(CCNc2nc(-c3ccc(O)cc3)cs2)cc1OC	CHT block -5 | CHT block conf inactive | HEK293 CHT ctr inactive
Cc1ccc(C2CC2C(=O)NNC(=S)Nc2cccc(Cl)c2)cc1 (stereo not given)	CHT block -12 | CHT block conf 43% | HEK293 CHT ctr inactive
O=C(CCNC(=O)c1ccco1)Nc1ccc(Cl)cc1F	none
Cn1c(=O)n(C)c2cc([N+](=O)[O-])c(N3CCN(S(C)(=O)=O)CC3)cc21	none
CCOc1ccc(OCC)c(S(=O)(=O)NCc2ccccc2)c1	none
COc1ccc(C(=O)NC2CCCc3ccccc32)cc1OC1CCN(C(C)=O)CC1 (stereo not given)	none
Cc1ccc(CNC(=O)c2ccc(CNc3c(N4CCCC4)c(=O)c3=O)cc2)cc1	none
N#C/C(=N\Nc1ccc(F)cc1)C(=O)C1CC1	CHT block -6.22 | CHT block conf 50.3% | HEK293 CHT ctr inactive
O=C(CSc1cccc(C(F)(F)F)c1)NCc1ccccc1	CHT block -5.8 | CHT block conf inactive | HEK293 CHT ctr inactive
CCc1nn(C(C)C(=O)NCCc2ccccc2)c(=O)c2cc3occc3n12 (stereo not given)	CHT block -5.7 | CHT block conf inactive | HEK293 CHT ctr inactive
Cc1cccc(N2CCN(C(=O)C3CCN(c4ncnc5c4nc4n5CCCCC4)CC3)CC2C)c1 (stereo not given)	CHT block -5.02 | CHT block conf 43.1% | HEK293 CHT ctr inactive
CCCCCCCCn1ccc(=N)cc1	none
COc1ccc(C(=O)Nc2nc3nccc(-c4ccccc4)n3n2)cc1	CHT block -6.36 | CHT block conf inactive | HEK293 CHT ctr inactive
Cc1cc(-c2csc(NC(=O)c3ccc(=O)[nH]c3)n2)c(C)n1Cc1ccccc1	none
N#CCCn1cc(/C=N/O)c(-c2ccccc2)n1	none (no result: T cruzi inh, PolyA inh)
O=C(Cn1cc(S(=O)(=O)N2CCCC2)c(S(=O)(=O)N2CCCC2)c1)NCc1ccco1	none
CC1CCN(CCNC(=O)C2CCCN(S(=O)(=O)c3cccc4nsnc34)C2)CC1 (stereo not given)	CHT block -8.1 | CHT block conf 18% | HEK293 CHT ctr inactive
O=C(Cc1ccsc1)NNC(=O)c1ccccc1O	none
S=C1N(c2ccccc2)CN(CCN2CCOCC2)CN1c1ccccc1	none
Cn1c(-c2ccccc2)cnc1NCc1ccccc1	CHT block -7.2 | CHT block conf 46% | HEK293 CHT ctr inactive
COc1cc(Br)ccc1NC(=O)c1ccccc1-c1ccccc1C(=O)O	CHT block -5.42 | CHT block conf inactive | HEK293 CHT ctr inactive
COc1ccc(CCNC(=O)C2CCCN(Cc3nc(-c4ccccc4C)oc3C)C2)cc1OC (stereo not given)	none
CCOC(=O)/C(C#N)=C/c1c(N2CCN(c3ccccc3)CC2)nc2ccccn2c1=O	none
Cc1cccc(C(=O)N[C@H](C(=O)Nc2ncc(C)s2)C(C)C)c1	CHT block -11 | CHT block conf inactive | HEK293 CHT ctr inactive
Cc1ccc(C(=O)N/C(=C/c2ccco2)C(=O)Nc2cccc(C)c2)cc1	CHT block -5.7 | CHT block conf 62% | HEK293 CHT ctr inactive
COc1cc2c(cc1OC)-c1cc(NC3CCCCCCC3)nc(=O)n1CC2	CHT block -7.6 | CHT block conf 27% | HEK293 CHT ctr inactive
Cn1c(-c2sc3ccccc3c2Cl)n[nH]c1=S	CHT block -5.06 | CHT block conf 50.1% | HEK293 CHT ctr inactive
CC(C(=O)Nc1ccccc1Cl)N(c1ccccc1)S(C)(=O)=O (stereo not given)	none
CCCCn1c(=O)[nH]c(=O)c2c1nc(Cn1ncc(Cl)c(Cl)c1=O)n2CCC	CHT block -6.1 | CHT block conf 53% | HEK293 CHT ctr inactive
O=C(O)C1CCN(c2nc(-c3ccccc3)nc3c2oc2ccccc23)CC1	CHT block -6 | CHT block conf 63% | HEK293 CHT ctr inactive
N#Cc1nc(Cc2cccc3ccccc23)oc1N1CCOCC1	CHT block -5.33 | CHT block conf 58.9% | HEK293 CHT ctr inactive
Cc1cc(=O)[nH]c(SCCOc2ccc(OC(C)C)cc2)n1	CHT block -4.95 | CHT block conf inactive | HEK293 CHT ctr inactive
C=CCc1cccc2cc(C(=O)Nc3ccc(F)cc3)c(=O)oc12	none
Cc1cc(C)nc(N2CCC(C(=O)NCc3cccs3)CC2)n1	CHT block -8.3 | CHT block conf inactive | HEK293 CHT ctr inactive
COC(=O)N/N=C/c1cc(C)n(-c2ccccc2)c1C	CHT block -8.3 | CHT block conf 23% | HEK293 CHT ctr inactive
C=CCN(CC=C)S(=O)(=O)c1ccc2nc(NC(=O)C(C)C)sc2c1	CHT block -7.3 (no result: T cruzi inh, PolyA inh) | CHT block conf 43% | HEK293 CHT ctr inactive
Cc1nnsc1C(=O)NC1CCCc2c1cnn2-c1ccccc1F (stereo not given)	none
CC1CCCC(NC(=O)c2ccc(CNc3c(N4CCCC4)c(=O)c3=O)cc2)C1C (stereo not given)	CHT block -12.8 | CHT block conf 0.2% | HEK293 CHT ctr inactive
COc1cc(/C=C2\SC(=S)N(NC(=O)c3ccncc3)C2=O)ccc1O	PolyA inh 92, CHT block -9.8 | CHT block conf -0.4% | HEK293 CHT ctr -8.5
Cc1ccn2c(Nc3ccccc3C)c(-c3ccccn3)nc2c1	none
Cc1ccc(-n2cccc2/C=C2/C(=N)N3C(=NC2=O)SN=C3S(C)(=O)=O)cc1Cl	none (no result: T cruzi inh, PolyA inh)
O=c1c2ccccc2ncn1CCCOc1ccccc1[N+](=O)[O-]	none
CC(C)(C)NS(=O)(=O)c1cc(C(=O)Nc2sccc2C#N)ccc1Cl	CHT block -5.3 | CHT block conf inactive | HEK293 CHT ctr inactive
Cc1ccc(N(C(=O)CNC(=O)c2ccco2)C(C(=O)NC2CCCCC2)c2ccncc2)cc1F (stereo not given)	none
COc1ccccc1NS(=O)(=O)c1ccc(Cl)c(NC(=O)c2sc3cc(Cl)ccc3c2Cl)c1	none
O=C(O)c1ccc(NC2=C(Cl)C(=O)c3ccccc3C2=O)cc1	T cruzi inh 55, CHT block -10 | CHT block conf 32% | HEK293 CHT ctr inactive
C/C(=N\N=C(N)N)c1ccc(Cl)cc1Cl	CHT block -7.5 | CHT block conf 16% | HEK293 CHT ctr inactive
